Laboratory results as given in ChEMBL document CHEMBL4665866, “Generation, optimization and characterization of novel anti-prion compounds” (Bioorg Med Chem, 2020).

Test system: not listed separately
Experiment: Anti-prion activity against RML prion protein in mouse N2a cells by Western blotting analysis
Type: cell-based

`OC1(C#Cc2ccccc2)CCCCC1NCc1ccccc1` (racemic) showed an IC50 of 3.21 µM.

Test system: not listed separately
Experiment: Anti-prion activity against Scrapie prion protein in mouse N2a-FK cells after 48 hrs by immunoblotting analysis
Type: cell-based
Summary of the method: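 N2a cells persistently infected with FK-1 prion strain, seeded overnight at 37 °C, then exposed to compound at 1, 5 and 10 µM for 48 h. Lysates digested with 20 μg/mL proteinase K at 37 °C for 30 min, run on 15% SDS-PAGE, and western blotted. PrP^Sc band intensity was plotted against concentration and fitted to a Boltzmann sigmoid for IC50. Mean ± SD from at least three experiments.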

`O[C@@]1(C#Cc2ccccc2)CCCC[C@@H]1NCC1CCCCC1` (racemic) and `O[C@@]1(C#Cc2ccc(F)cc2)CCCC[C@@H]1NCC1CCCCC1` (racemic) are within 1.5-fold of each other in IC50: 4.7 µM for the first, 5.6 µM for the second.

Test system: N2a
Experiment: Anti-prion activity against Scrapie prion protein in mouse N2a-FK cells assessed as residual activity at 10 uM after 48 hrs by immunoblotting analysis relative to control
Type: cell-based
Summary of the method: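 FK-1-infected N2a cells were seeded overnight at 37 °C, then exposed to 10 µM compound for 48 h. Lysates were treated with 20 μg/mL proteinase K at 37 °C for 30 min, then 15% SDS-PAGE and western blot for PrP^Sc. PrP^Sc ratio is % of solvent-treated control (100%), Tukey-Kramer comparison, mean ± SD.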

Compared with `COC(=O)c1ccccc1C#C[C@]1(O)CCCC[C@@H]1NCc1ccccc1` (racemic), `O[C@@]1(C#Cc2ccccc2F)CCCC[C@@H]1NCc1ccccc1` (racemic) is lower in Activity: 103% for the first, 80.7% for the second.

First: O[C@@]1(C#Cc2ccccc2)CCCC[C@@H]1NCC1CCCCC1 (racemic)
Second: O[C@@]1(C#Cc2ccccc2)CCCC[C@@H]1NCC1CCCC1 (racemic)
The Activity of the first is lower: 32.7% for the first, 54.8% for the second.

Going from `O=S(=O)(N[C@H]1CCCC[C@@]1(O)CCc1ccccc1)c1ccccc1` (racemic) to `O=C(N[C@H]1CCCC[C@@]1(O)CCc1ccccc1)c1ccccc1` (racemic), the Activity rises from 112% to 126%.

Going from `O[C@@]1(C#Cc2cccc(F)c2)CCCC[C@@H]1NCc1ccccc1` (racemic) to `O[C@@]1(C#Cc2ccccc2)CCCC[C@@H]1NCc1cccc(F)c1` (racemic), the Activity falls from 74.5% to 61.2%.

Going from `OC1(CN[C@H]2CCCC[C@@]2(O)C#Cc2ccccc2)CCCCC1` (racemic) to `O[C@@]1(C#Cc2ccccc2)CCCCC[C@@H]1NCc1ccccc1` (racemic), the Activity falls from 77.5% to 75.7%.

Going from `COC(=O)c1cccc(C#C[C@]2(O)CCCC[C@@H]2NCc2ccccc2)c1` (racemic) to `COC(=O)c1ccc(C#C[C@]2(O)CCCC[C@@H]2NCc2ccccc2)cc1` (racemic), the Activity rises from 83.7% to 84.8%.

Going from `O[C@@]1(C#Cc2ccccc2)CCOC[C@@H]1NCc1ccccc1` (racemic) to `O[C@@]1(C#Cc2ccccc2)CCCC[C@@H]1NCc1ccccc1`, the Activity rises from 85.2% to 100%.

Going from `COc1ccc(C#C[C@]2(O)CCCC[C@@H]2NCc2ccccc2)cc1` (racemic) to `COc1ccc(CN[C@H]2CCCC[C@@]2(O)C#Cc2ccccc2)cc1` (racemic), the Activity rises from 75.7% to 83.3%.

Going from `O[C@@]1(C#Cc2ccccc2)CCCC[C@@H]1NCc1ccccn1` (racemic) to `O[C@@]1(C#Cc2ccccc2)CCCC[C@@H]1NCc1cccnc1` (racemic), the Activity falls from 116% to 63.4%.

Compared with `Cc1cccc(C#C[C@]2(O)CCCC[C@@H]2NCc2ccccc2)c1`, `Cc1cccc(CN[C@H]2CCCC[C@@]2(O)C#Cc2ccccc2)c1` is lower in Activity: 93.7% for the first, 84.8% for the second.

Compared with `O[C@@]1(C#Cc2ccccc2)CCCC[C@@H]1NCc1ccncc1` (racemic), `OC1(C#Cc2ccccc2)CCCCC1NCc1ccccc1` (racemic) is lower in Activity: 102% for the first, 85.8% for the second.

Going from `O[C@@]1(C#Cc2ccccc2)CCCC[C@@H]1N1CCc2ccccc2C1` (racemic) to `O[C@@]1(C#Cc2ccccc2)CCCC[C@@H]1NCc1ccccc1F` (mixture of isomers), the Activity falls from 86% to 68.6%.

Compared with `O[C@@]1(C#Cc2ccccc2)CCCC[C@@H]1NCc1ccc(F)cc1` (racemic), `O[C@@]1(C#Cc2ccc(F)cc2)CCCC[C@@H]1NCc1ccccc1` (racemic) is higher in Activity: 58.8% for the first, 95.1% for the second.

Compared with `CC(C)(C)OC(=O)N1CC[C@@](O)(C#Cc2ccccc2)[C@@H](NCc2ccccc2)C1` (racemic), `CCOC(=O)CN(Cc1ccccc1)[C@H]1CCCC[C@@]1(O)C#Cc1ccccc1` (racemic) is lower in Activity: 108% for the first, 76.1% for the second.

Compared with `OC(C#Cc1ccccc1)CNCc1ccccc1` (centres undefined), `C(#C[C@@]12CCCC[C@@H]1N2Cc1ccccc1)c1ccccc1` (mixture of isomers) is lower in Activity: 120% for the first, 96.7% for the second.

First: O[C@@]1(C#Cc2ccc(Cl)cc2)CCCC[C@@H]1NCc1ccccc1 (racemic)
Second: Cc1ccc(CN[C@H]2CCCC[C@@]2(O)C#Cc2ccccc2)cc1 (racemic)
The Activity of the first is higher: 77.5% for the first, 75.5% for the second.

First: O=C1O[C@@]2(C#Cc3ccccc3)CCCC[C@@H]2N1Cc1ccccc1
Second: O[C@@]1(C#Cc2ccccc2)CCCC[C@@H]1NCc1ccccc1Cl (racemic)
The Activity of the first is lower: 68.4% for the first, 96.1% for the second.

Compared with `O[C@@]1(C#Cc2ccccc2)CCCC[C@@H]1N1CC[C@@H]2CCCC[C@H]2C1` (racemic), `Cc1ccc(C#C[C@]2(O)CCCC[C@@H]2NCC2CCCCC2)cc1` (racemic) is higher in Activity: 66.7% for the first, 75.2% for the second.

Going from `O[C@@]1(/C=C/c2ccccc2)CCCC[C@@H]1NCc1ccccc1` to `O[C@@]1(C#Cc2ccccc2)CCCC[C@@H]1NCc1ccco1` (racemic), the Activity rises from 81.6% to 103%.

Going from `N[C@H]1CCCC[C@@]1(O)CCc1ccccc1` (racemic) to `O[C@@]1(C#Cc2ccc(F)cc2)CCCC[C@@H]1NCC1CCCCC1` (racemic), the Activity falls from 88% to 35.5%.

Test system: not listed separately
Experiment: Anti-prion activity against 22L prion protein in mouse N2a cells by Western blotting analysis
Type: cell-based

`OC1(C#Cc2ccccc2)CCCCC1NCc1ccccc1` (racemic) showed an IC50 of 8.25 µM.
